Source: ChEMBL document CHEMBL1156781, “The binding of synthetic retinoids to lipocalin beta-lactoglobulins” (J Med Chem, 2010)
≈ marks a conversion by molar mass, not a printed value. Calls of active or inactive are those of the source. No cut-off for these calls is given here.

Legend:
Beta-lactoglobulin = target: T1, Beta-lactoglobulin (Bos taurus, UniProt P02754); assay: (§1) Binding affinity to bovine beta-lactoglobulins by fluorescence spectroscopy
T1 sequence (P02754 whole entry): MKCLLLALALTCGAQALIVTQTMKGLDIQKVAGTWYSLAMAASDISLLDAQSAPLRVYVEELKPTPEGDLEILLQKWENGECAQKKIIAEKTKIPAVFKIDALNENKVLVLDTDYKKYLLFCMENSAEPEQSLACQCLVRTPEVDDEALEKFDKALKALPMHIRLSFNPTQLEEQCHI

Rangifer tarandus [1] = assay: Binding affinity to reindeer beta-lactoglobulin at 100 uM by ultrafiltration/HPLC method
Outline: (§2)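 Ultrafiltration sampling with HPLC analysis. Ligand at 100 μM was allowed to interact with βLG at 50 μM, and the fraction of ligand found in the retentate was quantified as a percentage.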

[2] = Solubility assessed as lowest drug level in which detectable aggregates formed by dynamic light scattering method; type: physicochemical
Outline: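 Retinoid dilutions in PBS measured by dynamic light scattering. The critical concentration is the lowest level giving DLS-detectable aggregates. Concentrations ran up to 200 μM.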

[3] = target: T2, Beta-lactoglobulin (Bos taurus) (UniProt P02754); assay: Binding affinity to bovine beta-lactoglobulins assessed as aggregate diameter size formed at 200 uM by dynamic light scattering method
T2 sequence (whole entry): T1 sequence (P02754 whole entry)
Outline: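 Retinoid at 200 μM diluted in PBS and measured by dynamic light scattering as mean intensity and particle diameter (kCps/nm). Bovine βLG was then added to the cuvette at 50 μM, and a second run followed a 30 min stabilization phase.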

[4] = Solubility assessed as aggregate formation at <= pH 4 by dynamic light scattering method; type: physicochemical; conditions: buffer
Outline: (§3)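 Retinoids diluted in acid buffer spanning pH 2.0 to 7.0 and examined by dynamic light scattering for aggregate signal.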

[5] = target: T2, Beta-lactoglobulin (Bos taurus); assay: Binding affinity to bovine beta-lactoglobulins at 100 uM by ultrafiltration/HPLC method; outline: as §2
[6] = (§4) Binding affinity to reindeer beta-lactoglobulin by fluorescence spectroscopy; parameters: species or system Rangifer tarandus
[7] = Solubility in PBS assessed as aggregate diameter size at 200 uM by dynamic light scattering method
[8] = target: T2, Beta-lactoglobulin (Bos taurus); assay: as §1
[9] = Solubility assessed as aggregate formation at >= pH 5 by dynamic light scattering method; type: physicochemical; conditions: buffer; outline: as §3
Rangifer tarandus [10] = assay: as §4

Kd (Beta-lactoglobulin) [nM]	Activity (Rangifer tarandus [1])	solubility [2] [µM]	Activity [3] [nm]	solubility [4]	Activity [5]	Kd [6] [nM]	Activity [7] [nm]	Activity [8]	solubility [9]	Activity (Rangifer tarandus [10])	Compound
153	18.8%	100 (≈ 29.6 µg/mL)	188	Insoluble	29.1%	107	668.7	–	–	–	CC1=C(/C=C/c2ccc(/C=C/C(=O)O)cc2)C(C)(C)CCC1
–	Active	50 (≈ 17.4 µg/mL)	243	–	Active	–	848.5	Active	Insoluble	Active	C/C(=C\c1ccc(C(=O)O)cc1)c1ccc2c(c1)C(C)(C)CCC2(C)C

Continued, compound first:

Compound	Kd (Beta-lactoglobulin) [nM]	Activity (Rangifer tarandus [1])	solubility [2] [µM]	Activity [3] [nm]	solubility [4]	Activity [5]	Kd [6] [nM]	Activity [7] [nm]	Activity [8]	solubility [9]	Activity (Rangifer tarandus [10])
CC1=C(/C=C/C(C)=C/C=C/C(C)=C/C(=O)Nc2ccc(O)cc2)C(C)(C)CCC1 [FENRETINIDE]	–	Active	100 (≈ 39.2 µg/mL)	424	–	Active	–	818.1	Active	Insoluble	Active
CC1=C(/C=C/C(C)=C/C=C/C(C)=C/CO)C(C)(C)CCC1 [RETINOL]	–	7.6%	–	129	Insoluble	7.9%	200	972.2	–	–	–
COC(=O)/C=C/c1ccc(/C=C/C2=C(C)CCCC2(C)C)cc1	–	11%	–	276	–	7%	–	791.6	Active	Insoluble	–
